Screens deposited in PubChem BioAssay by The Scripps Research Institute Molecular Screening Center.
Most compounds without a hit are left out; they make up all but 1.9% or so of the library.
NS3 helicase inh – HCV NS3 helicase inhibition | NS3 helicase DNA unwinding, Cy5 molecular beacon fluorescence | inhibition, % at 10.9 µM | hit rate 0.56% among 290,000 | AID 1800;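 active means inhibition above the mean of all tested compounds plus 3 SD, set per campaign, cut at about 35% in these data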;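 further: 0% = DMSO wells and 100% = thioflavine S control wells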
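Material: hepatitis C virus NS3 helicase domain fragment enzyme; measured by: Cy5 fluorescence, 0 and 60 min reads; control set: DMSO and thioflavine S; incubation: 60 min unwinding reaction at 25 °C after ATP addition; read-out basis: % inhibition from 60/0 min fluorescence ratio, DMSO 0%, thioflavine S 100%; repeats: singlicate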
ZTA DNA inh – counter-screen for EBNA-1 inhibitors: inhibitors of Epstein-Barr virus ZTA | AID 2234 | ZTA-DNA binding, fluorescence polarization | inhibition, % at 11 µM | hit rate 0.15% among 320,000; in the data active means inhibition above about 33%
Target sequence (P03206 whole entry, looked up): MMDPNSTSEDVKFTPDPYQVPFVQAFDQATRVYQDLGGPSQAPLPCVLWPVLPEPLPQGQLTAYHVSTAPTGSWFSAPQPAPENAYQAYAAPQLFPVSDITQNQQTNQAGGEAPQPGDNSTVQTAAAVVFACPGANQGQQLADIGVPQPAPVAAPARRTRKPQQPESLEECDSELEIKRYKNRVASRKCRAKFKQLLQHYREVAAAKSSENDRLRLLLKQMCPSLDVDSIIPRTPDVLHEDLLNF
PP1 counter – counter-screen for PP5 inhibitors: inhibitors of human PP1-alpha; purified PP1alpha, OMFP fluorescence; inhibition, % at 6.7 µM; P62136; AID 2235; hit rate 0.9% among 320,000;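 active means inhibition above the mean inhibition of all tested compounds plus 3 SD, computed separately for each screening campaign, cut at about 15% in these data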
Target sequence (P62136 whole entry, looked up): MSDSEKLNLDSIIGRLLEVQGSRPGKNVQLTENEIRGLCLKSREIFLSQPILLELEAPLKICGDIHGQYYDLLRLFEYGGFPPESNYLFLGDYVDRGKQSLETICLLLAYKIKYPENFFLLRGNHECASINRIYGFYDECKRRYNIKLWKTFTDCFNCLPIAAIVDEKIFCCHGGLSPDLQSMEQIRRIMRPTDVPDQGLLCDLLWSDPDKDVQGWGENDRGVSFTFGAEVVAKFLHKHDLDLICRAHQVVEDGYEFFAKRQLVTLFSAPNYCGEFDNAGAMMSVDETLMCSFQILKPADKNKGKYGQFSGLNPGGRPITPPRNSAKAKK
core dimer inh – blocks dimerization of HCV core protein. hit rate 0.33% among 300,000. TR-FRET GST/Flag-core106 dimerization, 1536-well. inhibition, % at 5 µM;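 active means inhibition above the mean of all tested compounds plus 3 SD, set per screening campaign, cut at about 45% in these data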
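System: GST-tagged and Flag-tagged HCV core protein residues 1-106 / Input: core106 proteins, GST 13.5 nM and Flag 17 nM / Buffer or medium: KF-containing HEPES buffer, pH 7.45, DTT, CHAPS, BSA / Probe or stimulus: Eu-anti-GST and XL665-anti-Flag labelled anti-tag antibodies / Schedule: 4 h, 22.5 °C incubation / Technique: TR-FRET 671 and 617 nm emission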
EBNA-1 inh – blocks EBNA-1 binding to DNA; EBNA-1 DNA binding, fluorescence polarization; inhibition, % at 14.8 µM; hit rate 0.34% among 300,000; in the data active means inhibition above about 28%
Zta DNA confirm – EBV ZTA DNA binding inhibition, confirmation; shares compounds with ZTA DNA inh; Zta-ZRE DNA binding, fluorescence polarization; inhibition, % at 11.1 µM; hit rate 30% among 320; AID 2361;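 active means mean inhibition across triplicate runs above the hit threshold derived for the original primary screen, cut at about 33% in these data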;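 further: 0% = Zta with DMSO and 100% = wells lacking Zta protein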
EBNA-1 counter – EBNA-1 DNA binding inhibition, counter-screen for ZTA | shares compounds with ZTA DNA inh | fluorescence polarization | inhibition, % at 14.8 µM | 320 tested, under 10 active; call rule not given here
PP1 confirm – confirmation of human PP1 phosphatase inhibitors; shares compounds with PP1 counter; purified PP1alpha, OMFP substrate fluorescence; inhibition, % at 6.7 µM; hit rate 52% among 1,900;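 active means mean PP1 inhibition above a set limit taken from the earlier primary screen, cut at about 15% in these data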
PP5 inh counter – counter-screen for PP1 inhibitors: human PP5 phosphatase inhibition; shares compounds with PP1 counter; hit rate 4% among 1,900; purified PP5c, OMFP fluorescence; inhibition, % at 6.7 µM;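 active means mean PP5 inhibition over triplicate wells above about 9.5% taken from the earlier PP1 screen, limit read from the data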
* hit, by the source's call; x = no result given; + = active, no number; ! = a repeat was not active.

SMILES	NS3 helicase inh	ZTA DNA inh	PP1 counter	core dimer inh	EBNA-1 inh	PP1 confirm	PP5 inh counter	others
O=C(CN(C(=O)CNC(=O)c1ccco1)c1ccc(F)cc1)NC1CCCC1	10	3	-7	-12	1	x	x
CCc1nnc(NC(=O)C2Cc3ccccc3CN2S(=O)(=O)CC)s1 (stereo not given)	-4	8	-2	-2	1	x	x
CCOC(=O)c1cc(-c2ccc(N3CCOCC3)cc2)nn1-c1ccccc1	-4	2	9	8	7	x	x
CCN(CC)c1ccc(/C=C/c2ccc3ccc(OC)cc3[n+]2CC)cc1	-15	50*	-1	-29	11	x	x	Zta DNA confirm=30;EBNA-1 counter=-1
COc1ccc(-c2nc(N)n(C(=O)c3ccccc3)n2)cc1	-6	x	x	x	x	x	x
Oc1c(CN2CCN(c3ccccc3)CC2)cc(Br)c2cccnc12	-40	1	29*	0	0	32*	-3
Oc1c(C(c2ccccn2)N2CCC(Cc3ccccc3)CC2)cc(Cl)c2cccnc12 (stereo not given)	2	-4	73*	1	-1	20*	2
CS(=O)(=O)NCCOc1ccc(S(=O)(=O)NCCOc2ccccc2)cc1	-5	19	-3	1	2	x	x
CC(C)C(=O)NC(c1ccccc1)c1cc([N+](=O)[O-])c2cccnc2c1O (stereo not given)	9	-4	29*	-2	3	13	11*
CCCCN(CCCC)S(=O)(=O)c1ccc(C(=O)Nc2nnc(CSC)o2)cc1	-10	-1	27*	11	5	29*	7
CC(C)[C@@H](C(=O)N1CCNCC1)n1cc(CCO)nn1	11	4	0	-8	0	x	x
O=C(NNC(=O)c1cccc(-n2cccc2)c1)c1ccccc1	x	10	1	x	x	x	x
Cn1c(=O)c2cc(NCc3ccccc3)nnc2n(C)c1=O	-2	52*	-3	0	26	x	x	Zta DNA confirm=-12;EBNA-1 counter=-7
CN(CC(=O)Nc1ccc(Cl)c(Cl)c1)CC(=O)Nc1ccc2c(c1)OCO2	x	+	4	x	x	x	x	Zta DNA confirm=-2;EBNA-1 counter=-7
O=C(CN1C(=O)S/C(=C\c2ccccc2)C1=O)NNC(=O)c1ccccc1O	11	-1	12	1	-2	x	x
CCN1/C(=C/C(C)=C/c2sc3ccccc3[n+]2CC)Sc2ccccc21	2	-2	23*	-82	-1	3	10
O=C(Nc1ccc(-c2nc3ccc(NC(=O)c4cccs4)cc3[nH]2)cc1)c1cccs1	18	55*	8	-3	-12	x	x	Zta DNA confirm=43*;EBNA-1 counter=4
Cc1ccccc1OCc1nnc(SCC(=O)NCc2ccco2)n1C	5	35*	-3	0	13	x	x	Zta DNA confirm=-8;EBNA-1 counter=0
COc1ccc(NC(=O)CSc2n[nH]c(=O)n2C2CC2)cc1OC	x	17	-1	x	x	x	x
O=C1CNC(=S)N1c1nc2ccccc2s1	0	-5	25*	-1	4	-1	-4
Cc1ccc(CC(=O)Nc2cc(C)on2)cc1	7	-3	-6	3	1	x	x
Cc1cc2c(cc1C)C(c1ccccc1Br)CC(=O)N2 (stereo not given)	-3	33*	4	14	4	x	x	Zta DNA confirm=-5;EBNA-1 counter=-6
N#C/C(=C\c1ccco1)c1nc2ccccc2s1	7	3	0	-8	2	x	x
CCNc1cc(Nc2c(C)n(C)n(-c3ccccc3)c2=O)c([N+](=O)[O-])c2nonc12	4	-2	2	0	-10	x	x
CCC(C)(C)NC(=O)CN(Cc1ccccc1)C(=O)CCC(=O)Nc1nccs1	6	-14	0	-3	1	x	x
SMILES	NS3 helicase inh	ZTA DNA inh	PP1 counter	core dimer inh	EBNA-1 inh	PP1 confirm	PP5 inh counter	others
O=c1c(Cl)c(Cl)cnn1Cc1ccccc1Cl	8	34*	-1	27	4	x	x	Zta DNA confirm=4;EBNA-1 counter=-1
CCOC(=O)c1c(NC(=O)Cn2nc(C(=O)O)c3ccccc3c2=O)sc(CC)c1C	4	36*	1	11	-1	x	x	Zta DNA confirm=-16;EBNA-1 counter=-12
C=CCn1c(O)c(C2=c3ccccc3=NC2=O)s/c1=N/c1nccs1	34	3	23*	41	8	24*	1
Cn1c(SCc2cccc(Br)c2)nnc1-c1ccncc1	0	-6	2	3	-9	x	x
O=C(CSc1ccc(-c2ccncc2)nn1)c1ccccc1	3	2	21*	0	-3	-4	-7
CCC(Oc1ccccc1)C(=O)Nc1nc2ccccc2[nH]1 (stereo not given)	-1	37*	-11	-5	-7	x	x	Zta DNA confirm=3;EBNA-1 counter=-1
O=C(O)CCn1cc(/C=C/C(=O)c2ccc(Cl)cc2)c(-c2ccc(Br)cc2)n1	-45	45*	4	10	11	x	x	Zta DNA confirm=31;EBNA-1 counter=-4
Cc1nn(Cc2ccccc2)c(C)c1/C=N/NC(=O)c1ccccc1O	-5	-10	0	1	-1	x	x
CCOc1ccccc1N1CCN(C(=O)CN2C(=O)NC3(CCCC3)C2=O)CC1	x	-24	0	-4	-6	x	x
COc1ccc(Cn2c(SCc3ccc(C)cc3)nc3cc(OC)c(OC)cc3c2=N)cc1Cl	-94	35*	21*	-1	9	5	2	Zta DNA confirm=12;EBNA-1 counter=23
COc1ccc(C)cc1NC(=O)CN(C)C1CCCCC1	7	-3	-4	10	15	x	x
Cc1cccc(-c2cc(C(=O)N/N=C/c3cccnc3)c3ccccc3n2)c1	x	-23	-3	0	-4	x	x
Cc1csc(NC(=O)C(C)Oc2ccc(Br)cc2)n1 (stereo not given)	x	6	-1	-2	-6	x	x
CC1=CC(C)(C)Nc2ccccc21	-13	39*!	-3	-2	14	x	x	Zta DNA confirm=22;EBNA-1 counter=11
O=C(NCC(=O)N1CCCCCCC1)c1ccc(Br)o1	x	10	-5	-3	1	x	x
O=C(Nc1ccc(-c2nc3ncccc3o2)cc1)c1ccc(Br)o1	-3	10	25*	6	6	7	-5
CCCCSCCCNC(=O)c1ccc(CS(=O)(=O)c2ccccc2OC)o1	-11	-7	0	7	9	x	x
